# In ChEMBL document CHEMBL4513216, “Probing the Open Global Health Chemical Diversity Library for Multistage-Active Starting Points for Next-Generation Antimalarials” (ACS Infect Dis, 2020):
# Assay: Toxicity liver stage against HepG2, at 10uM
# Assay type: cell-based
# Set-up: test concentration 10 uM, cell line HepG2-A16-CD81EGFP
# Conditions: human, HepG2-A16-CD81EGFP cells; read-out: INHIBITION
# Outline: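 Uninfected HepG2-A16-CD81EGFP cells, 3 × 10^3 per well, 1536-well, plated on prespotted compound at 10 μM final, parasite-free screening media added to match infected plates; puromycin 10 μM positive, DMSO 0.5% negative; run in parallel with 48 h PbLuc assay at 37 °C, 5% CO2; viability by CellTiter-Glo luminescence, normalized to controls.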
row,SMILES,cytotoxicity at 10 µM
1,O=C(NCCN1CCCCC1)C(c1ccccc1)N1CCCC1 (stereo not drawn),-1.46%
2,CC(C)n1ccc2cc(C(=O)Nc3nc[nH]n3)ccc21,4.06%
3,COCC(C)NC(=O)c1nnn(-c2ccc(OC)cc2)n1 (stereo not drawn),1.87%
4,Nc1cccnc1N1CCC(C(F)(F)F)CC1,8.19%
5,CCC(CC)NC(=O)c1ccc2c(c1)C(c1nc[nH]n1)CN2S(C)(=O)=O (stereo not drawn),-138%
6,COC1COC2(CCN(C(=O)c3cnc(C)cn3)CC2)C1 (stereo not drawn),4.29%
7,COCC1c2nnn(CC3CC3)c2CCN1C(=O)C1CCOCC1 (stereo not drawn),-136%
8,COCC(=O)N1CCC2(COCc3cnc(-c4ccccc4)nc32)C1 (stereo not drawn),2.65%
9,CCCNC(=O)c1nc2c(o1)CN(C(=O)CN(C)C)C2,0.0773%
10,O=C(c1cccs1)N1CCN(CC2CC2)c2ncccc2C1,0.835%
11,O=C(O)c1nnn(-c2ccc(OC(F)(F)F)cc2)c1-c1ccncc1,-5.85%
12,Cc1cc(C(F)(F)F)nn1CC(C)C(=O)Nc1ccccn1 (stereo not drawn),9.84%
13,CCn1nc(C)c2c1cnn2CCNS(=O)(=O)c1ccccc1,6.28%
14,CCc1nnc(SCc2nonc2C)n1C,-1.04%
15,Nc1nccnc1C1CN(Cc2ccc(OCC(=O)O)cc2)CCO1 (stereo not drawn),-2.11%
16,CCc1nccn1-c1cncc(C2CCN(C(=O)COC)CC2)n1,-37.3%
17,CS(=O)(=O)c1cn[nH]c1C1CCCCN1C(=O)c1cnccn1 (stereo not drawn),-2.13%
18,CN(C)CC(=O)N1C[C@@H]2CC[C@H](Oc3ccccc3)[C@@H]2C1,-26.4%
19,Cc1ncc(CN2CCCC(c3nc4ccccc4n3C(C)C)C2)s1 (stereo not drawn),-24.9%
20,O=C(Cc1ccccn1)N1CCC(O)(Cn2ccc3ccncc32)CC1,-5.24%
21,Cc1cc(-c2cnc(NC3CC3)nc2-c2ccco2)on1,-23.2%
22,O=C(O)C1(Cc2cccc(-c3ccc(F)cc3)c2)CCOCC1,-24.1%
23,Cc1cc(C)nc(Nc2cccc(C3CCCN(C(C)C)C3)n2)n1 (stereo not drawn),-19.4%

row,SMILES,cytotoxicity at 10 µM
1,O=C(CSc1nnc(N2CCOCC2)s1)NCc1cccs1,1.66%
2,O=C(NC1CCCCC1)c1c(F)cccc1F,3.32%
3,Cc1nc(CNC(=O)NCC2(C)CCCc3ccccc32)no1 (stereo not drawn),-3.05%
4,CSc1cc2c(cc1NC(=O)N(C)Cc1cnn(C)c1)OCCO2,5.25%
5,CN1CCN(C2CCN(Cc3noc(C(C)(C)C)n3)CC2)C1=O,17.1%
6,CCC1COCCN1C(=O)CNC(=O)c1ccoc1C (stereo not drawn),-7.51%
7,COCCCn1ccc(NC2CCSCC2)n1,3.04%
8,CN(CC(N)=O)Cc1c(Cl)ccc2cccnc12,4.53%
9,Cc1nnc(NCc2ccc(N3CCC(CO)CC3)cc2)c(C#N)c1C,-2.83%
10,O=C(CN1CCS(=O)(=O)CC1)NC1CCOc2ccccc21 (stereo not drawn),5.44%
11,O=C(CCn1ccc2ccccc21)N1CCC(Nc2cccnc2)CC1,9.08%
12,Cn1c(C2CC2)nc2cc(NC(=O)C3CC=CC3)ccc21,2.8%
13,Cc1csc(CCCNC(=O)NC2CC(=O)N(C(C)(C)C)C2)n1 (stereo not drawn),-8.88%
14,CC(NC(=O)c1cc(-c2cccc(Cl)c2)no1)C(=O)N(C)C (stereo not drawn),-2.16%
15,COc1cc(C(=O)N2CCC(Nc3cccnc3)CC2)ccc1C,-134%
16,Cc1nc(CNC(=O)NCc2ccc(OCC3CC3)nc2)cs1,5.07%
17,COCCN1C(=O)CC(N2CCN(c3ccccc3)CC2)C1=O (stereo not drawn),1.22%
18,COc1cccc2[nH]cc(CCNC(=O)N3CCC[C@H]3CO)c12,-12.6%
19,Cc1nn(C)c(C)c1CC(=O)N1CCCC1Cn1cccn1 (stereo not drawn),-14.8%
20,Cc1nn(C(C)C)c(C)c1S(=O)(=O)Nc1ccc(C(=O)O)c(Cl)c1,-9.5%
21,NC(=O)C1CN(c2ccc3c(Cl)ccnc3c2F)CCO1 (stereo not drawn),3.06%
22,CC(C)(C)C(=O)NCCCn1cncn1,-9.46%
23,N#Cc1ccc(NCCc2n[nH]c(=O)[nH]2)cc1Cl,26.5%

row,SMILES,cytotoxicity at 10 µM
1,Cc1cc(=O)n(C)cc1NC(=O)Cc1cccc(Cl)c1,-12.8%
2,Cc1noc(C)c1CSCc1nc(N)c2ccccc2n1,5.15%
3,COCC(=O)NC(c1ccc(Cl)cc1)C(F)(F)F (stereo not drawn),6.76%
4,CS(=O)(=O)CCCN(CCc1cccc(F)c1)C1CC1,-18.3%
5,Cc1ccc(CN(C)c2cc(N3CCCC3CO)ncn2)s1 (stereo not drawn),5.6%
6,CCCc1nccn1CCn1cnc2ccsc2c1=O,0.0394%
7,CC(C)(C)NS(=O)(=O)c1cc(NC(=O)C2CC2)ccc1F,-10.6%
8,COCC1CN(C(=O)Nc2cc(C(F)(F)F)ccc2F)CCO1 (stereo not drawn),4.24%
9,COc1cc(F)c(S(=O)(=O)N2CCN(C)Cc3ccccc32)cc1OC,3.84%
10,O=C(NCc1ccoc1)NC1CCCN(c2ncccn2)C1 (stereo not drawn),-1.27%
11,Cc1nc(C)n(C2CCCN(C(=O)Cc3cccnc3)C2)n1 (stereo not drawn),-2.15%
12,CS(=O)(=O)N[C@@H]1CCN(Cc2cccs2)[C@H]1Cc1cccnc1,-78.5%
13,Cc1cc(C)n(CC(C)NC(=O)C2(c3ccccc3F)CC2)n1 (stereo not drawn),-0.844%
14,O=C(c1cccnc1-c1ccc2c(c1)OCCO2)N1CCCC1,3.82%
15,COc1cccc2c1OCC(C(=O)N1CCN(CCS(C)(=O)=O)CC1)C2 (stereo not drawn),1.28%
16,Cc1noc(C)c1C(=O)N1CCC2(CC1)c1nc[nH]c1CCN2C,7.9%
17,Cc1nc(C2CCCNC2)cc(N(Cc2c(C)nn(C)c2C)C2CC2)n1 (stereo not drawn),-7.23%
18,CC(C)Cn1cncc1-c1nc2c([nH]1)CCCNC2=O,15%
19,CC1CCN(CC(=O)N(C)CCc2noc(C3CC3)n2)C1=O (stereo not drawn),-133%
20,Cc1cc(C)c(C(=O)NC(CN2CCCC2)c2ccccc2)c(=O)[nH]1 (stereo not drawn),-2.57%
21,Fc1cc(Cl)cnc1N1CCCC(c2nccn2Cc2ccccn2)C1 (stereo not drawn),-3.54%
22,O[C@H]1[C@H](n2cc(-c3cncnc3)nn2)c2ccccc2C12CCNCC2,-1.39%
23,O=c1[nH]nc(C2CC2)n1-c1cccc(Cl)c1,-3.11%

row,SMILES,cytotoxicity at 10 µM
1,CSc1nccc(N2CCC3(CCCN(CC4CC4)C3)C2)n1 (stereo not drawn),-10.1%
2,CN1C(=O)C2(CCN(c3nccc4occc34)CC2)c2ccccc21,1.16%
3,CCN(Cc1cnn(C)c1)C[C@H]1CC[C@@H](Cc2ccc(OC)nc2)O1,1.94%
4,CCCn1ncnc1C(C)NC(=O)CC1CCN(C(C)C)CC1 (stereo not drawn),-150%
5,CC(C)=CCN1CCC(c2nccn2Cc2cscn2)CC1,-13%
6,CNC(=O)c1ccc(OC2CCN(S(C)(=O)=O)CC2)c(Cl)c1,1.49%
7,CC(=O)N1CCC(c2cc(C(F)(F)F)n3ccnc3n2)CC1,1.56%
8,CCN(Cc1ccc2c(c1)OCO2)S(=O)(=O)N(C)C,-2.97%
9,Cc1cccc(C(=O)N2CCCCC2c2nc(C)cs2)n1 (stereo not drawn),-7.26%
10,O=C(NCC1CCCO1)N1CCN(Cc2ccc3c(c2)CCO3)CC1 (stereo not drawn),-5.91%
11,O=C(c1nn(-c2ccccc2F)cc1O)N1CCCSCC1,-0.0414%
12,CCc1ccc(C(=O)N2CCN(CC(O)CC)CC2)o1 (stereo not drawn),-17.6%
13,COc1c(C)cnc(CN2CCOC(Cn3nc(C)cc3C)C2)c1C (stereo not drawn),3.66%
14,Cc1nn(C)c(N2CCOCC2)c1CNC1CCN(C2CC2)CC1,-3.96%
15,Fc1ccc(-c2cnc(CN3CCOC(Cn4cccn4)C3)o2)cc1 (stereo not drawn),-12.1%
16,Cc1nc(C2CCCN(C(=O)c3cc(C(C)(C)C)on3)C2)no1 (stereo not drawn),-11.9%
17,CC(=O)Nc1nc(C(=O)NCc2ccc(N3CCOC(C)C3)nc2)cs1 (stereo not drawn),0.109%
18,CN(Cc1nnc2n1CCC2)C(=O)CCc1ccc2c(c1)OCO2,-14%
19,O=C(NCc1nncn1-c1ccccc1)C1CC1,-13.1%
20,CC(C)c1nc(C2CCCN2C(=O)CCn2cncn2)no1 (stereo not drawn),-2.38%
21,Cc1ccc(C)c(S(=O)(=O)CCNC2CCc3ncnn3C2)c1 (stereo not drawn),-30.6%
22,CC(NCc1nnc2n1CCCC2)C(=O)N1CCc2sccc2C1 (stereo not drawn),-26.2%
23,Cc1nc(CN2CCN(C(C)c3nc(C4CC4)no3)CC2)no1 (stereo not drawn),-6.34%

row,SMILES,cytotoxicity at 10 µM
1,CC(C)(CNC(=O)NCCc1ccn(-c2ccccc2)n1)C(N)=O,-16.8%
2,CN(C)c1cc(CNC(=O)c2cc(Cl)ccn2)ccn1,-15%
3,Cc1nc(CN2CCCC(N(C)Cc3nnc(C4CC4)o3)C2)no1 (stereo not drawn),-24.2%
4,CCOc1ccccc1CSCCn1nc2ccccn2c1=O,1.88%
5,CCc1nc(CN2CCCN(C(=O)C3CCOC3)CC2)cs1 (stereo not drawn),3.09%
6,COc1ccc(-c2nc(CNCCn3cccn3)cs2)cc1,-1.17%
7,COc1cccc(CN(C)Cc2nc3c(cnn3C)c(=O)[nH]2)c1OC,-4.28%
8,Cc1csc(N2CCN(C(=O)CCn3cncn3)CC2)n1,-5.97%
9,CN(Cc1cnn(C)c1)C(=O)NCc1nnc2n1CCC2,-4.1%
10,CCOCC(O)CN1CCN(C(=O)C2CC2)CC1 (stereo not drawn),-7.2%
11,CC(NC(=O)N(C)Cc1ccc(Cl)s1)c1ccccn1 (stereo not drawn),0.313%
12,CC(C)C[C@H](N)c1nnc(SCC(N)=O)o1,4.95%
13,Cc1ccc(CN2C[C@H](N3CCOCC3)[C@@H]3OCCC[C@@H]32)o1,-125%
14,C[C@H]1CN(C)C[C@@]12COCCN(C(=O)Cc1ccccc1)C2,3.65%
15,Fc1cnc(N2CC[C@@H]3O[C@H](COCc4ccccn4)CC[C@@H]32)nc1,2.9%
16,O=C1[C@H]2CN(Cc3ccco3)C[C@H]2CN1c1cncnc1,-3.64%
17,Cc1n[nH]cc1CNCC1(c2ccc3c(c2)OCO3)CCOCC1,7.73%
18,COCC(=O)NC[C@]12COC[C@H]1CN(c1ncc(F)cn1)C2,-143%
19,CC1CCN(c2nc3cn(-c4ccccc4)c(=O)c-3c[nH]2)CC1,-12.6%
20,Cc1nc(C)c(CC(=O)N2C[C@H]3CC[C@@H](C2)N(CC2CC2)C3)s1,-1.59%
21,O=c1c2c[nH]c(N3CCOCC3)nc-2cn1-c1ccc2c(c1)OCO2,-13.1%
